Laboratory results from ChEMBL document CHEMBL4765233, “From Lead to Drug Candidate: Optimization of 3-(Phenylethynyl)-1H-pyrazolo[3,4-d]pyrimidin-4-amine Derivatives as Agents for the Treatment of Triple Negative Breast Cancer” (J Med Chem, 2016).

Key:
[1] = tested on: MDA-MB-231; assay: Antiproliferative activity against human MDA-MB-231 cells assessed as reduction in cell viability incubated for 72 hrs by MTT assay; format: functional, cell-based; conditions: MDA-MB-231, 72 h
In short: (§1)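 MTT viability assay. ATCC cell lines were grown in designated medium with 10% FBS at 37 °C, 5% CO2. Cells seeded at 1500−30000 per well and incubated 24 h, then exposed to compound (0−10 μg/mL) for 72 h. MTT added for 2−4 h. Formazan dissolved in DMSO (adherent) or acidified SDS overnight (suspension), absorbance read at 570 nm. Triplicates; IC50 calculated.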

[2] = tested on: MDA-MB-435; assay: Antiproliferative activity against human MDA-MB-435 cells assessed as reduction in cell viability incubated for 72 hrs by MTT assay; format: functional, cell-based; conditions: MDA-MB-435, 72 h; in short: as §1
[3] = tested on: HepG2; assay: Antiproliferative activity against human HepG2 cells assessed as reduction in cell viability incubated for 72 hrs by MTT assay; format: ADME, cell-based; conditions: HepG2, 72 h

| IC50 [1] | IC50 [2] | IC50 [3] | SMILES |
| --- | --- | --- | --- |
| 284 nM | 183 nM | > 10 µM | Cc1ccc(NC(=O)c2ccnc(C(F)(F)F)c2)cc1C#Cc1nn(C2CCN(C)CC2)c2ncnc(N)c12 |
| 59 nM | 20 nM | > 10 µM | Cc1ccc(NC(=O)c2cccc(C(C)(C)C)c2)cc1C#Cc1nn(C2CCN(C)CC2)c2ncnc(N)c12 |
| 48 nM | 123 nM | 8.3 µM | Cc1ccc(NC(=O)c2ccc(C)c(C(F)(F)F)c2)cc1C#Cc1nn(C[C@@H](C)CO)c2ncnc(N)c12 |
| 812 nM | 2070 nM | > 10 µM | Cc1ccc(NC(=O)c2cccc(F)c2)cc1C#Cc1nn(C2CCN(C)CC2)c2ncnc(N)c12 |
| 167 nM | 65 nM | > 10 µM | Cc1ccc(NC(=O)c2cncc(C(F)(F)F)c2)cc1C#Cc1nn(C2CCN(C)CC2)c2ncnc(N)c12 |
| 360 nM | 238 nM | > 10 µM | CCn1nc(C#Cc2cc(C(=O)Nc3cccc(C(F)(F)F)c3)ccc2C)c2c(N)ncnc21 |
| 1360 nM | 8900 nM | > 10 µM | COc1ccc(C(=O)Nc2ccc(C)c(C#Cc3nn(C4CCN(C)CC4)c4ncnc(N)c34)c2)cc1 |
| 188 nM | 82 nM | > 10 µM | Cc1ccc(NC(=O)c2cc(C(C)(C)C)on2)cc1C#Cc1nn(C2CCN(C)CC2)c2ncnc(N)c12 |
| 133 nM | 422 nM | > 10 µM | Cc1cccc(C(=O)Nc2ccc(C)c(C#Cc3nn(C4CCN(C)CC4)c4ncnc(N)c34)c2)c1 |
| 324 nM | 80 nM | > 10 µM | Cc1ccc(NC(=O)c2cc(C(C)(C)C)nn2C)cc1C#Cc1nn(C2CCN(C)CC2)c2ncnc(N)c12 |
| 509 nM | 2470 nM | > 10 µM | Cc1ccc(NC(=O)c2cccc(C(F)(F)F)n2)cc1C#Cc1nn(C2CCN(C)CC2)c2ncnc(N)c12 |
| 30 nM | 12 nM | 4.4 µM | Cc1ccc(NC(=O)c2cccc(C(C)(C)C)c2)cc1C#Cc1nn([C@H]2CC[C@H](O)CC2)c2ncnc(N)c12 |
| 70 nM | 55 nM | 3.1 µM | Cc1ccc(C(=O)Nc2cccc(C(F)(F)F)c2)cc1C#Cc1nn(CC2CCN(C)CC2)c2ncnc(N)c12 |
| 85 nM | 63 nM | 2.6 µM | Cc1ccc(NC(=O)c2cc(Cl)cc(C(F)(F)F)c2)cc1C#Cc1nn(C2CCN(C)CC2)c2ncnc(N)c12 |
| 515 nM | 90 nM | > 10 µM | Cc1ccc(NC(=O)Nc2cccc(C(F)(F)F)c2)cc1C#Cc1nn(C2CCN(C)CC2)c2ncnc(N)c12 |
| 34 nM | 73 nM | > 10 µM | Cc1ccc(NC(=O)c2cnc(C(C)(C)C)s2)cc1C#Cc1nn(C[C@@H](C)CO)c2ncnc(N)c12 |
| 13 nM | 44 nM | 4.6 µM | Cc1ccc(C(=O)Nc2cccc(C(F)(F)F)c2)cc1C#Cc1nn([C@@H]2CCN(C)C2)c2ncnc(N)c12 |
| 597 nM | 140 nM | 6 µM | CN1CCC(n2nc(C#Cc3cccc(NC(=O)c4cccc(C(F)(F)F)c4)c3)c3c(N)ncnc32)CC1 |

| IC50 [1] | IC50 [2] | IC50 [3] | SMILES |
| --- | --- | --- | --- |
| 523 nM | 621 nM | > 10 µM | Cc1ccc(NC(=O)c2ccc(F)c(C(F)(F)F)c2)cc1C#Cc1nn(C2CCN(C)CC2)c2ncnc(N)c12 |
| 1880 nM | 3380 nM | > 10 µM | Cc1ccc(NC(=O)c2cc(C(F)(F)F)cc(Cl)c2F)cc1C#Cc1nn(C2CCN(C)CC2)c2ncnc(N)c12 |
| 51 nM | 94 nM | 7.1 µM | Cc1ccc(NC(=O)c2cc(C(F)(F)F)cc(C(F)(F)F)c2)cc1C#Cc1nn(C2CCN(C)CC2)c2ncnc(N)c12 |
| 947 nM | 195 nM | > 10 µM | CN1CCC(n2nc(C#Cc3cc(NC(=O)c4cccc(C(F)(F)F)c4)ccc3Cl)c3c(N)ncnc32)CC1 |
| 296 nM | 273 nM | > 10 µM | Cc1ccc(NC(=O)c2cccc(C(F)(F)F)c2F)cc1C#Cc1nn(C2CCN(C)CC2)c2ncnc(N)c12 |
| 75 nM | 93 nM | > 10 µM | Cc1ccc(NC(=O)c2cccc(OC(F)(F)F)c2)cc1C#Cc1nn(C2CCN(C)CC2)c2ncnc(N)c12 |
| 1690 nM | 343 nM | > 10 µM | CN1CCC(n2nc(C#Cc3cccc(C(=O)Nc4cccc(C(F)(F)F)c4)c3)c3c(N)ncnc32)CC1 |
| 101 nM | 285 nM | > 10 µM | COc1cccc(C(=O)Nc2ccc(C)c(C#Cc3nn(C4CCN(C)CC4)c4ncnc(N)c34)c2)c1 |
| 1350 nM | 557 nM | 6.2 µM | CN1CCC(n2nc(C#Cc3cccc(NC(=O)Nc4cccc(C(F)(F)F)c4)c3)c3c(N)ncnc32)CC1 |
| 854 nM | 5140 nM | > 10 µM | Cc1ccc(NC(=O)c2ccc(C(F)(F)F)cc2)cc1C#Cc1nn(C2CCN(C)CC2)c2ncnc(N)c12 |
| 41 nM | 115 nM | 3.5 µM | Cc1ccc(C(=O)Nc2cccc(C(F)(F)F)c2)cc1C#Cc1nn(CC2CCN(C)C2)c2ncnc(N)c12 (stereo not drawn) |
| 749 nM | 135 nM | > 10 µM | CN1CCC(n2nc(C#Cc3cc(C(=O)Nc4cccc(C(F)(F)F)c4)ccc3Cl)c3c(N)ncnc32)CC1 |
| 23 nM | 319 nM | > 10 µM | Cc1ccc(NC(=O)c2ccc(Cl)c(C(F)(F)F)c2)cc1C#Cc1nn(C[C@@H](C)CO)c2ncnc(N)c12 |
| 671 nM | 1430 nM | > 10 µM | Cc1ccc(NC(=O)c2cc(F)cc(C(F)(F)F)c2)cc1C#Cc1nn(C2CCN(C)CC2)c2ncnc(N)c12 |
| 201 nM | 117 nM | 2.7 µM | Cc1ccc(NC(=O)c2cc(C(F)(F)F)ccc2F)cc1C#Cc1nn(C2CCN(C)CC2)c2ncnc(N)c12 |
| 947 nM | 334 nM | > 10 µM | CN1CCC(n2nc(C#Cc3cc(NC(=O)Nc4cccc(C(F)(F)F)c4)ccc3Cl)c3c(N)ncnc32)CC1 |
| 60 nM | 733 nM | 9.2 µM | Cc1ccc(NC(=O)c2cccc(Cl)c2)cc1C#Cc1nn(C2CCN(C)CC2)c2ncnc(N)c12 |

| SMILES | IC50 [1] | IC50 [2] | IC50 [3] |
| --- | --- | --- | --- |
| Cc1ccc(NC(=O)c2cccc(C(F)(F)F)c2)cc1C#Cc1nn([C@@H]2CCN(C)C2)c2ncnc(N)c12 | – | – | 6.6 µM |
| Cc1ccc(NC(=O)c2cccc(C(F)(F)F)c2)cc1C#Cc1nn(CC2CCN(C)C2)c2ncnc(N)c12 (stereo not drawn) | – | – | 4.7 µM |
| Cc1ccc(NC(=O)c2cccc(C(F)(F)F)c2)cc1C#Cc1nn(CC2CCN(C)CC2)c2ncnc(N)c12 | – | – | 3.2 µM |
